In one experiment the target is ATR (Mus musculus, UniProt Q9JKK8). Format: cell-based. Particulars: increasing doses of caffeine. Summed up: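 3T3 TopBP1-ER mouse cells (15000/well) were plated the day before on gelatine-coated wells. Graded caffeine doses were added for 15 min at 37 °C, then 4-OHT for 60 min at 37 °C. Cells were paraformaldehyde-fixed and stained for γH2AX by immunofluorescence. Automated 10x imaging gave mean γH2AX per DAPI-masked nucleus from ≥300 cells/well. Values were normalized to no-4-OHT (min) and 4-OHT-only (max) controls. Error bars s.d.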

A further experiment has as its system IGF-IR. The following applies: equally potent on both kinases in vitro; cited from earlier work.

The structures appear in SMILES notation.

Data on two compounds can be found in PMC4869831 (Nature structural & molecular biology, 2011).

ATR, sequence (Q9JKK8 whole entry): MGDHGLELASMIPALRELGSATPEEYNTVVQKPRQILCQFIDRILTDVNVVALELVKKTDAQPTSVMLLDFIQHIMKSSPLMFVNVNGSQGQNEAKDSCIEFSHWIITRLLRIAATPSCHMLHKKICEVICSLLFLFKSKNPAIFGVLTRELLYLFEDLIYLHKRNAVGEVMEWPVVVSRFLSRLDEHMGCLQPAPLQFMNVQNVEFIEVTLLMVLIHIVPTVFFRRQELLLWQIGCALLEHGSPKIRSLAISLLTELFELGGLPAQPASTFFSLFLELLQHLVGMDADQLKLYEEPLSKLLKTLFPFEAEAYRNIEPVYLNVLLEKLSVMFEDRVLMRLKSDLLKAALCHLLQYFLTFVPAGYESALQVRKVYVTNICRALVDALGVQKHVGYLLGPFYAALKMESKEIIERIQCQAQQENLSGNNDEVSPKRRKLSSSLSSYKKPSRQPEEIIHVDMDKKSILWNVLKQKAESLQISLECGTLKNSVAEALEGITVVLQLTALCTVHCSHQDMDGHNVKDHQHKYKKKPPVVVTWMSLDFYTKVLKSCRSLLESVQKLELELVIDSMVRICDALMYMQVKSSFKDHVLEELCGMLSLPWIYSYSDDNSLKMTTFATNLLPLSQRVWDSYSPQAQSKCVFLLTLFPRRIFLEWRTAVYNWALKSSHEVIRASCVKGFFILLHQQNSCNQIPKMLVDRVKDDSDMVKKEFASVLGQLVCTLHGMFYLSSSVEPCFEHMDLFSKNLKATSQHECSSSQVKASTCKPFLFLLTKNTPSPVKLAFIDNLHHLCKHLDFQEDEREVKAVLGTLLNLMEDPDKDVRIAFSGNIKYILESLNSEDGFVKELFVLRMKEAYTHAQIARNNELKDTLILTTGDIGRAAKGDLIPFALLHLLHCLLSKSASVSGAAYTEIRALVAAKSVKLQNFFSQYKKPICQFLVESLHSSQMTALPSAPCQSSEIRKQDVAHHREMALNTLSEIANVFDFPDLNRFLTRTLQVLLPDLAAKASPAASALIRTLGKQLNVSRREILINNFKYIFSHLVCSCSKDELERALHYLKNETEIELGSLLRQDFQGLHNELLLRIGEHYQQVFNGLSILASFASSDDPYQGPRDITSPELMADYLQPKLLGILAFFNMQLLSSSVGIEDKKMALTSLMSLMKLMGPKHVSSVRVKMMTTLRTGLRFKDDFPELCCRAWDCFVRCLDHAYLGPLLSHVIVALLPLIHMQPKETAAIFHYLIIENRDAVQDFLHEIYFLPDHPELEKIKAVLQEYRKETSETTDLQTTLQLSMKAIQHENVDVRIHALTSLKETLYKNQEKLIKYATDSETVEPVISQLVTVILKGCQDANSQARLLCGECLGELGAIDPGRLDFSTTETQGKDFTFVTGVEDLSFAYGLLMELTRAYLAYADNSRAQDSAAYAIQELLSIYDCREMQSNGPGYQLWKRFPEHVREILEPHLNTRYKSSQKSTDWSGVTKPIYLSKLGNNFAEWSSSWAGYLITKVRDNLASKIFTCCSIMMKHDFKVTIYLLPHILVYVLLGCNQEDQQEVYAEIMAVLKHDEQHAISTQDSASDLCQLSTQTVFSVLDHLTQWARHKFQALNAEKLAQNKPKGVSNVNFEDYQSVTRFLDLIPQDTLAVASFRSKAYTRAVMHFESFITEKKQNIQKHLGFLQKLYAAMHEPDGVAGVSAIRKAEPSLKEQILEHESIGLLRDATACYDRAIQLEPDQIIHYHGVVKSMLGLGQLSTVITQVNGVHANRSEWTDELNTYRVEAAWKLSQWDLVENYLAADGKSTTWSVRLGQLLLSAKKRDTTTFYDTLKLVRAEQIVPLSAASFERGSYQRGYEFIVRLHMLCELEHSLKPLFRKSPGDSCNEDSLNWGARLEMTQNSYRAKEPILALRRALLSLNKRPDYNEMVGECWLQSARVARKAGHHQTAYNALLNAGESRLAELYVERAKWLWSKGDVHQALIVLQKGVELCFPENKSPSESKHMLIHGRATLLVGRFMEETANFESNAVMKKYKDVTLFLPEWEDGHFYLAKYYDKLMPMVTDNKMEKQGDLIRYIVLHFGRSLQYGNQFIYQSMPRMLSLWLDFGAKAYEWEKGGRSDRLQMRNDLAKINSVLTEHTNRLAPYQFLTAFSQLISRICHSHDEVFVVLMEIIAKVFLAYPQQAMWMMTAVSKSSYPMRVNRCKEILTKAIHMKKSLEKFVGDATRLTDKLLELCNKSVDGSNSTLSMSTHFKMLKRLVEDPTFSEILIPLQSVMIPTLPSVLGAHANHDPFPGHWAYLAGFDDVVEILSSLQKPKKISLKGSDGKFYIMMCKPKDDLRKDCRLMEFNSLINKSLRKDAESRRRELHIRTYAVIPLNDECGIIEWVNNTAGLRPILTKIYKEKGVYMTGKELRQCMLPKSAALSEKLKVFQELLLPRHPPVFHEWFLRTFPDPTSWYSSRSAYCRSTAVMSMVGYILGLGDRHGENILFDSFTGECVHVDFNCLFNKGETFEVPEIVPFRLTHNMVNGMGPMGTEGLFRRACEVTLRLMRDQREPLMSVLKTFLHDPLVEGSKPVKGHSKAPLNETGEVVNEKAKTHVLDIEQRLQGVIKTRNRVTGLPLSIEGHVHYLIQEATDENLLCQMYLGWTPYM

Regarding `Cn1c(=O)c2c(ncn2C)n(C)c1=O` [Caffeine], the “nuclear γH2AX signal induced by 4-OHT” value on ATR is on record as “stepwise decrease in the γH2AX signal”. As for `Nc1ncnc2c1c(-c1cccc(OCc3ccccc3)c1)cn2[C@H]1C[C@@H](CN2CCC2)C1` [NVP-AEW541], the “selectivity against IGF-IR vs InsR in cellulo” value in the experiment on IGF-IR is recorded as 26 fold.
